Test results as given in PMC6684861 (Traffic (Copenhagen, Denmark), 2018).
Primed or numbered codes have the meaning given here. No end group written: not given here. FITC′ = fluorescein isothiocyanate label

Tests used:
[1] = system: U2OS cells; conditions: compared with pol λ in U2OS cells; ref [24]; cited from earlier work
[2] = system: Impα; conditions: ref [24]; cited from earlier work
[3] = target: ImpαΔIBB (Mus musculus, UniProt P52293); experiment: X-ray crystallography of ImpαΔIBB-NLS peptide complexes; format: binding, murine; conditions: estimated from electron density
Outline: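 ImpαΔIBB (15 mg/ml in 20 mM Tris pH 7.8, 125 mM NaCl, 5 mM DTT) was mixed with test NLS peptide at 1.25:1 molar excess. Crystals were grown by hanging-drop vapor diffusion. For two complexes the mother liquor was 0.7 or 0.8 M sodium citrate with 0.1 M HEPES pH 7.0. Rfree used 5% of reflections excluded from refinement. Geometry was checked with MolProbity.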

[4] = system: U2OS cells; experiment: Nuclear/cytosolic ratio of pol X-GFP adducts in transfected U2OS cells; format: cell-based, human; conditions: among the four mammalian enzymes, in the cell-types investigated
Outline: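 U2OS cells in RPMI 1640 with 10% FBS (37 °C, 5% CO2) were seeded at 10,000 cells/chamber. They were transfected (Lipofectamine 2000, 1:4 DNA:reagent) with wild-type or NLS-mutant polymerase-GFP plasmids, then fixed at 24 h (3.7% formaldehyde), permeabilized and stained with CellMask and a nuclear stain. Confocal GFP intensity was measured in nuclear and cytoplasmic ROIs of ≥30 cells/construct. Ratios were averaged with ±2 SD outliers removed, then analysed by ANOVA/Tukey.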

occupancy of the minor binding pocket [3]	Substance	nuclear/cytosolic ratio of pol β [1]	binding affinity of NLS for the minor binding pocket of Impα [2]	extent of nuclear localization, in words [4]
	DNA polymerase β [pol β]	~ 3	highly selective binding affinity for the minor binding pocket of Impα	
~ 70%	pol λ NLS: bipartite N-terminal NLS of pol λ (KAFPKRQKIHADASSKVLAKIPRREEGK-{FITC′})			greatest extent of nuclear localization
